RAD52 anneal inh = blocks human RAD52 DNA annealing | recombinant RAD52 DNA annealing, FRET fluorescence | inhibition, % at 18.7 µM | 0.46% of 360,000 active | P43351;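 active = every replicate showing at least 50% inhibition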
rRNA inh HTS = selective bacterial rRNA inhibition in E. coli; GFP signal change (wild-type ribosome), % (no concentration beside the values); 1.6% of 350,000 active; E. coli WT GFP vs humanized-ribosome RFP mutants, fluorescence, 24 h; active compounds read low; DMSO median 0, no signal -100;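 active = significant combined selectivity score with lowered wild-type GFP, culture density cut under 30%, mutant RFP and density less affected; inactive = any of these conditions unmet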
RAD54 inh = RAD54 (human) branch migration inhibition; Q92698; RAD54 Holliday junction branch migration, FAM/BHQ fluorescence; inhibition, % at 10.4 µM; 0.14% of 360,000 active;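 active = mean normalized replicate activity at least 40 and at least half of replicates scoring 40 or more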;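 note: 0% = median of neutral control wells and 100% = median of positive control wells; inhibitors cause a drop in the FAM fluorescence signal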
PglD DTNB = blocks C. jejuni PglD acetyltransferase activity. purified PglD enzyme, DTNB colorimetric CoA detection. inhibition, % at 12.5 µM. 0.098% of 360,000 active. AID 602405; in the data active = inhibition above about 16%, passing the limit was not always enough
Xi reactivation = reactivates the inactive X chromosome in mouse fibroblasts; 0.055% of 360,000 active; activation, % at 7.58 µM; XiGFP mouse fibroblasts, % GFP-positive cells imaging, 3 d; cells co-treated with 5-aza-dC sensitizer; scaled so ellipticine positive control = 100%; AID 743238;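 active = mean normalized replicate activation at least 10% and every replicate at or above 10%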;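 note: 0% = median of on-plate neutral control wells and 100% = ellipticine 6 µM median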
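Assay system: SV40-immortalized XiGFP fibroblast cells, line 68-5-11; buffer or medium: DMEM plus 5-aza-dC sensitizer; compound: one concentration, pinned; timing: compounds 3 days, fix/stain 15 min at room temperature; benchmarks: positive control ellipticine, 6 µM final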
E-selectin induc = E-selectin induction on HUVECs; P16581; HUVEC E-selectin immunofluorescence imaging; normalized: neutral wells 0, TNF-alpha wells 100; activation, % at 7.58 µM; 0.37% of 260,000 active;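 active = mean E-selectin-positive cell signal at least 10% of the positive control, reached in at least 60% of replicates, without over 20% cell loss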
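Read-out: % PE-positive cells | Test system: HUVEC | Doses: One compound dose added by pin transfer | Buffer or medium: EGM-2 over gelatin coat | Signal: Immunofluorescence imaging | Benchmarks: TNF-alpha, DMSO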
Starred values were filed as active, the others as inactive; / = not tested or not shown. Most compounds without a hit are left out; they make up all but 2% or so of the library.

SMILES	RAD52 anneal inh	rRNA inh HTS	RAD54 inh	PglD DTNB	Xi reactivation	E-selectin induc
O=C(Nc1c(-c2ccccc2)[nH][nH]c1=O)c1ccc(-c2ccccc2)cc1	-13	-14*	/	/	0	0
Fc1ccc(CSc2nc3ccccc3[nH]2)cc1	/	/	0	2	/	/
Cn1c(SCC(=O)N(Cc2ccccc2)C(C)(C)C)nc2ccccc21	-9	-31*	-6	-7	/	/
Nc1nn(-c2ccccc2)c(N)c1N=Nc1cccc(F)c1	-8	-36*	5	-1	0	2
O=C1N/C(=N/S(=O)(=O)Cc2ccccc2)S/C1=C/c1ccc2c(c1)OCO2	-19	-40*	0	-5	-1	/
Cc1nc([N+](=O)[O-])c(C(=O)OCc2cccc(Br)c2)n1C	-4	-18*	0	-5	0	0
COc1ccc(C2CC(C)(c3ccc(OC)cc3)Nc3ccccc3N2)cc1 (stereo unspecified)	-1	/	1	1	0	/
CCOC(=O)Cc1csc(NC(=O)Nc2cccc(OC)c2)n1	-7	-29*	5	-6	0	/
O=C(C[C@H]1C[C@H]2c3cc(NC(=O)Cc4ccncc4)ccc3O[C@H]2[C@H](CO)O1)NCc1ccccc1	-17	1	6	4	0	0
S=c1[nH]c2cc(Cl)ccc2s1	-16	-26*	/	/	/	/
COCCNC(=S)N(CCc1c(C)[nH]c2ccc(Cl)cc12)Cc1cccs1	-2	-22*	-6	1	0	5
c1ccc(CSc2nc3ccccc3[nH]2)cc1	-3	-22*	/	4	0	0
C[C@H](CO)N1C[C@H](C)[C@H](CN(C)CC2CC2)Oc2cc(C#Cc3ccccc3)ccc2S1(=O)=O	-1	-2	-18	4	0	0
C[C@@H]1CN([C@@H](C)CO)C(=O)c2cc(-c3cccc(F)c3)cnc2O[C@H]1CN(C)C(=O)Nc1ccccc1F	-6	-1	9	4	-1	0
C[C@@H]1CN([C@@H](C)CO)C(=O)Cc2cc(NC(=O)Cc3ccccc3)ccc2O[C@H]1CN(C)C(=O)Nc1cccc2ccccc12	16	-2	1	7	0	338*
CCC(=O)Nc1nc2ccc(NC(=O)c3cc(OC)c(OC)c(OC)c3)cc2s1	-12	-36*	-6	-9	0	1
COc1ccc(OCc2cn(CC(=O)c3ccc(O)cc3)nn2)cc1	-14	2	1	-8	0	0
Cc1cc2cc(CNC(=O)Nc3ccc(Cl)c(Cl)c3)ccc2n1C	-3	-12	2	-3	0	142*
Cc1ccc(S(=O)(=O)N(C)C[C@H]2Oc3ccc(NC(=O)C4CC4)cc3CC(=O)N([C@H](C)CO)C[C@@H]2C)cc1	10	-3	-4	15*	0	0
C[C@@H]1CN([C@@H](C)CO)C(=O)c2cc(N(C)C)ccc2O[C@@H]1CN(C)S(=O)(=O)c1cn(C)cn1	-6	-1	1	3	-1	-10
C1CCCCCC(=NNc2nn[nH]n2)CCCCC1	-18	20	0	-5	0	67*
C[C@@H]1CN([C@H](C)CO)C(=O)c2cc(NS(C)(=O)=O)ccc2O[C@@H](C)CCCCO[C@@H]1CN(C)C(=O)c1ccncc1	-2	4	19	-4	-1	0
O=c1[nH]c2ccccc2cc1CN(CC1CCCO1)S(=O)(=O)c1ccc(Cl)cc1 (stereo unspecified)	-7	-8	1	-3	0	/
COc1ccccc1/C=C\C(=O)NCC(=O)N/N=C/c1ccc(O)cc1O	-3	-29*	-13	5	1	0
C[C@H]1CN([C@@H](C)CO)C(=O)c2cc(NS(C)(=O)=O)ccc2O[C@H]1CN(C)S(=O)(=O)c1cn(C)cn1	-10	3	4	-7	0	-11
CCc1ccc(/C=C2\SC(N3CCCC3)=NC2=O)cc1	4	-15*	/	/	0	-1
O=C(CCSCc1ccccc1F)NCc1cccnc1	3	5	/	/	0	0

Source: PubChem (Broad Institute)
